Only some compounds are listed: those with a hit (about 3% of all), similar ones and a draw of the others.
N-glyco inh – blocks N-linked glycosylation in D54 reporter cells | 360,000 compounds, 0.23% hits | D54 ERlucT glycosylation luciferase reporter, 24 h; percent of 100 nM tunicamycin response | AID 588692 | reporter increase, % at 12.5 µM;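 active means mean luciferase reporter signal, scaled so untreated is 0 and the glycosylation-blocking control 100, at or above a set limit in every replicate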;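 further: luciferase carries N-glycosylation sites so blocking glycosylation raises the light; 0% = median of neutral control wells and 100% = median of 100 nM tunicamycin wells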
CaV13 FRET inh – Disruptors of the CACNA1D IQ motif to Ca2+-dependent inactivation inhibitor domain association, primary screening, Förster resonance energy transfer in intact living …. HEK cells, CFP/YFP FRET ICDI-IQ, plate reader, 10 min; percent FRET-ratio fall versus neutral wells. inhibition, % at 12.3 µM. 340,000 compounds, 0.098% hits;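 active means mean replicate inhibition of at least 30% and at least 1% of replicates passing that level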;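 further: 0% = median of the neutral control wells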
HSF-1 act – increases HSF-1 driven luciferase reporter signal | NIH3T3-HGL HSF-1 luciferase reporter, MG132, 8 h; 100% = twice DMSO control signal | activation, % at 9 µM | 300,000 compounds, 1.7% hits | AID 504408;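 active means mean replicate activation of at least 50% with a set share of replicates each reaching 50%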;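 further: 0% = median of the neutral control wells and 100% = twice that signal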
PfHsp90 yeast 2 – growth inhibition of yeast expressing Plasmodium Hsp90; 310,000 compounds, 0.32% hits; inhibition, % at 9.4 µM; S. cerevisiae expressing PfHsp90, BacTiter-Glo ATP, 48 h; yeast lacking PDR1 and PDR3 efflux regulators; AID 504621;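 active means every replicate shows inhibition above about 80%, whatever the replicate mean, limit read from the data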;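 further: 0% = DMSO neutral controls and 100% = 20 µM radicicol positive controls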
T cruzi repl – T. cruzi replication inhibition. T. cruzi beta-gal in NIH3T3, luminescence, 90 h. inhibition, % (test concentration not listed). 300,000 compounds, 1.4% hits. AID 1885;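 active means mean inhibition across valid replicates above about 55%, limit read from the data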;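 further: signal also drops with host cell toxicity which is not excluded here; 0% = plate median of DMSO wells and 100% = zero luminescence signal; higher percent means less beta-gal luminescence so fewer parasites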
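assay system = mouse NIH/3T3 fibroblasts infected with β-gal-expressing T. cruzi Tulahuen C4 | input = 5,000 NIH/3T3 host cells per well | buffer or medium = DMEM plus 2% FBS | timing = 3 h host attachment, then at least 90 h co-culture | measured by = GalScreen luminescence, 60 min | evaluation = luminescence reflecting intracellular parasite burden, expressed as percent inhibition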
PvdQ inh – blocks Pseudomonas aeruginosa PvdQ acylase activity. purified PvdQ acylase, fluorescence plate reader. inhibition, % at 10 µM. 340,000 compounds, 0.063% hits. AID 488965; in the data active means inhibition above about 30%, passing the limit was not always enough;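 further: 0% = vehicle neutral wells and 100% = reference inhibitor wells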
Numbers without * were called inactive.

How did COc1ccc(-n2nc([N+](=O)[O-])c(=NCCc3ccc(C)cc3)n2O)cc1 do in these assays?
N-glyco inh: 4.2; CaV13 FRET inh: -7.4; HSF-1 act: 15.9; PfHsp90 yeast 2: -7.4; T cruzi repl: 50.4; PvdQ inh: -17.3

What do the screens show for `C=CCc1c(O)c(CC)cc2c(C)cc(=O)oc12`?
N-glyco inh: 1.3; CaV13 FRET inh: active; HSF-1 act: -11.5; PfHsp90 yeast 2: -3.8; T cruzi repl: 6.8; PvdQ inh: 5.9

How did COCC1CN(CCc2ccc(F)cc2)S(=O)(=O)c2c(OCCN3C(=O)[C@@H]4[C@H](C3=O)[C@@H]3C=C[C@H]4C3)cccc2O1 (stereo not given in full) do in these assays?
CaV13 FRET inh: -7.0

Results for CCNC(=O)c1cc2c(=O)n3cccc(C)c3nc2n(Cc2ccc(C)cc2)c1=N ?
N-glyco inh: 2.0; CaV13 FRET inh: 55.1*; HSF-1 act: 35.4; PfHsp90 yeast 2: 1.7; T cruzi repl: 12.6; PvdQ inh: -9.3

Results for COC(=O)c1c(NC(=O)CN2C(=O)NC3(CCC(C(C)(C)C)CC3)C2=O)sc2c1CCCCC2 (stereo not given) ?
N-glyco inh: -2.9; CaV13 FRET inh: -5.2; PfHsp90 yeast 2: -10.1; T cruzi repl: 57.9*; PvdQ inh: -10.0

What do the screens show for `C=C1CCC[C@]2(C)C[C@H]3OC(=O)C(CNC(C)CC)[C@H]3CC12` (stereo not given in full)?
N-glyco inh: -12.1; CaV13 FRET inh: -5.7; HSF-1 act: 30.3; PfHsp90 yeast 2: 10.3; T cruzi repl: -27.1; PvdQ inh: 0.6

How did CCn1nnc(NC(=O)c2ccc([N+](=O)[O-])o2)n1 do in these assays?
N-glyco inh: 4.7; CaV13 FRET inh: -6.6; HSF-1 act: -0.1; PfHsp90 yeast 2: -11.5; T cruzi repl: 60.6*; PvdQ inh: -13.3

Results for COCCCN1C(=O)C(CC(=O)NC2CC2)CC(C(=O)N(C(C)C)C(C)C)=C1C (stereo not given) ?
N-glyco inh: 2.6; CaV13 FRET inh: -6.5

Results for CC(C)(C=O)C1=CC(=O)c2ccccc2C1=O ?
N-glyco inh: 6.6; CaV13 FRET inh: -16.3; PfHsp90 yeast 2: 105.7*; PvdQ inh: 4.7

How did CC1CCCCC1NC(=O)/C(C#N)=C/c1ccccc1F (stereo not given) do in these assays?
N-glyco inh: 16.2; CaV13 FRET inh: -4.5; HSF-1 act: -12.6; PfHsp90 yeast 2: 120.9*; T cruzi repl: 4.8; PvdQ inh: -8.3

How did Cc1cc(C)c2nc(N(CCCN(C)C)C(=O)c3ccc4c(c3)CCCC4)sc2c1 do in these assays?
CaV13 FRET inh: -6.2; HSF-1 act: 7.8; T cruzi repl: 58.5*

Results for COc1ccccc1NC(=O)N(C)C[C@@H]1OCc2cnnn2CCCC(=O)N([C@@H](C)CO)C[C@@H]1C ?
N-glyco inh: 0.8; CaV13 FRET inh: -6.4

What do the screens show for `COc1cccc(C(NC(C)=O)c2nc(-c3ccc(F)cc3OC)cs2)c1` (stereo not given)?
N-glyco inh: 49.8*; CaV13 FRET inh: -10.9

What do the screens show for `O=C(NS(=O)(=O)c1cccc(F)c1)[C@H]1O[C@@H](n2ccc(=O)[nH]c2=O)[C@H](O)[C@@H]1O`?
CaV13 FRET inh: -3.0

Results for CCc1nc2ccc(C(=O)Nc3cccc(NS(C)(=O)=O)c3)cn2c1N(CC)CCOC ?
N-glyco inh: 0.4; CaV13 FRET inh: -4.7

How did COC(=O)[C@]12C[C@H](CC(=O)NCCCN3CCCC3=O)C(=O)N(CCC3=CCCCC3)C1=C[C@H](C(C)(C)C)O[C@@H]2C do in these assays?
CaV13 FRET inh: -8.4

Results for O=c1[nH]c(COc2ccc(Cl)cc2Br)nc2ccccc12 ?
N-glyco inh: -5.8; CaV13 FRET inh: -2.7; HSF-1 act: 60.6*; PfHsp90 yeast 2: -12.7; T cruzi repl: 0.2; PvdQ inh: -6.2

How did O=C(CN1CCOCC1)N/N=C/C(Br)=C\c1ccccc1 do in these assays?
N-glyco inh: 0.6; CaV13 FRET inh: -2.7; HSF-1 act: 30.8; PfHsp90 yeast 2: -9.9; T cruzi repl: -33.2; PvdQ inh: 3.0

How did COc1ccc(NS(=O)(=O)c2cccc(NC(=O)c3cnccn3)c2)cc1Br do in these assays?
N-glyco inh: -4.3; CaV13 FRET inh: -8.3; HSF-1 act: 14.0; PfHsp90 yeast 2: 4.7; T cruzi repl: 68.2*; PvdQ inh: -18.0

What do the screens show for `COc1cccc(NC(=O)C(=O)NCC2CCCN2S(=O)(=O)c2ccccc2)c1` (stereo not given)?
N-glyco inh: -4.1; CaV13 FRET inh: -7.2; HSF-1 act: 56.4*; T cruzi repl: 5.6; PvdQ inh: -5.4

How did c1ccc(CNCCC(Cc2ccccc2)c2ccco2)cc1 (stereo not given) do in these assays?
N-glyco inh: 1.4; CaV13 FRET inh: -34.1; HSF-1 act: 10.6; PfHsp90 yeast 2: 10.9; T cruzi repl: 2.4; PvdQ inh: -13.0

How did C[C@H]1CN([C@@H](C)CO)C(=O)CCCn2cc(nn2)CO[C@@H]1CN(C)S(=O)(=O)c1ccc(F)cc1 do in these assays?
CaV13 FRET inh: -3.0

What do the screens show for `COc1cc(/C=N/N2C(=O)c3ccccc3NC2(C)c2cccc([N+](=O)[O-])c2)cc(Br)c1O` (stereo not given)?
N-glyco inh: 2.4; CaV13 FRET inh: -5.6; HSF-1 act: 55.6*; PfHsp90 yeast 2: 3.9; T cruzi repl: -10.3; PvdQ inh: -1.1

What do the screens show for `COc1ccc(-c2cc(C3CCN(C(=O)OC(C)(C)C)CC3)[nH]n2)cc1`?
N-glyco inh: -9.9; CaV13 FRET inh: -9.2; HSF-1 act: -17.5; T cruzi repl: -5.1; PvdQ inh: 6.6

What do the screens show for `CCCOc1ccc(N2C(=O)CC(SC(=N)N3N=C(c4ccccc4)CC3c3ccccc3)C2=O)cc1` (stereo not given)?
N-glyco inh: 1.8; CaV13 FRET inh: -4.3; HSF-1 act: 38.3; PfHsp90 yeast 2: -13.8; T cruzi repl: 68.1*; PvdQ inh: -12.4

Results for Cc1nn(-c2ccc(Cl)cc2)c(=O)c2ccccc12 ?
N-glyco inh: -1.4; CaV13 FRET inh: -3.8; HSF-1 act: -3.7; PfHsp90 yeast 2: -4.7; T cruzi repl: -3.9; PvdQ inh: -7.7

What do the screens show for `COC(=O)c1c(C)[nH]c(C(=O)/C=C/c2cccc(Cl)c2)c1C`?
N-glyco inh: 17.3; CaV13 FRET inh: -9.3; HSF-1 act: 356.1*; PfHsp90 yeast 2: 0.1; T cruzi repl: 47.2; PvdQ inh: -12.2

Results for CCOC(=O)c1snc(C(=O)NC2CCCCC2)c1N ?
N-glyco inh: -1.4; CaV13 FRET inh: -7.4; HSF-1 act: 60.8*; PfHsp90 yeast 2: 14.2; T cruzi repl: -20.5; PvdQ inh: -16.4

Results for CSC[C@H]1CN(CCc2ccccc2)C(=O)[C@@H]1CC(=O)Nc1ccccc1 ?
N-glyco inh: 0.1; CaV13 FRET inh: -5.3

Results for C(=CCSc1ccccn1)CSc1ccccn1 ?
CaV13 FRET inh: -4.1

What do the screens show for `CCN(CC(=O)Nc1ccc(NC(C)=O)cc1)C(=O)/C=C/c1c(C)nn(-c2ccc(F)cc2)c1Cl`?
N-glyco inh: -3.5; CaV13 FRET inh: -5.4; PvdQ inh: -11.1

Assay outcomes deposited in PubChem BioAssay by Broad Institute.
